Screens (PubChem)
Only some compounds are listed: those with a hit (about 2.1% of all), similar ones and a draw of the others.
cardiac RTF act = cardiac RTF calcium sensitization | IANBD-labeled TnC RTF fluorescence at EC20 calcium; 0% EC20 calcium, 100% full calcium | activation, % at 7.2 µM | P19429+P45379 | 340,000 compounds, 0.24% hits;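 active means activation above the mean over all tested compounds plus 3 SD, cut at about 30% in these data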;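 further: rise in fluorescence read as greater calcium sensitivity of cardiac thin filaments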
Cardiac RTF inh = cardiac RTF calcium desensitization. P19429+P45379. IANBD-labeled cardiac RTF, Ca2+ fluorescence. inhibition, % at 7.15 µM. 340,000 compounds, 0.12% hits. AID 493244;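 active means inhibition above the mean inhibition of all tested compounds plus 3 SD, cut at about 17% in these data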;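 further: assay run at fixed EC70 calcium of 1.6 mM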
ARNT-TACC3 inh = disruptors of human ARNT/TACC3 interaction; AID 623870; 390,000 compounds, 0.66% hits; inhibition, % at 9.99 µM; Q9Y6A5; AlphaScreen His-ARNT PAS-B/GST-TACC3 binding, luminescence; TACC3 fragment carries E629A point mutation;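 active means mean inhibition of replicates at least 50% and at least half of replicates each reaching 50%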;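 further: 0% = complete ARNT plus TACC3 wells and 100% = ARNT alone without TACC3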
Mot1-301 SUMO = SUMOylation pathway inhibition by Mot1-301 growth rescue; S. cerevisiae Mot1-301 growth rescue, ATP luminescence, 38.5C; percent above DMSO median, 100 means doubled; growth rescue, % at 18.8 µM; 320,000 compounds, 1% hits; AID 2716;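 active means every valid replicate shows activation above 250% relative to neutral control wells; inactive means the rest, any valid replicate at or below 250%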;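 further: OY570 slx delta 5 strain wells were the positive control but not used for scaling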
Efflux pump mplx = antifungal efflux pump inhibition, Nile Red retention; S. cerevisiae Candida pump triplex; inhibition, % at 10 µM; 330,000 compounds, 0.44% hits; AID 485275;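 active means plate passing quality check with inhibition over a set limit, or well fluorescence over plate mean plus 4 SD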;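 further: Nile Red retained in pooled yeast measured as flow cytometry median fluorescence; 0% = buffer negative control and 100% = Enniatin B positive control; higher means more Nile Red kept so more efflux inhibition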
UCH37 DUB inh = inhibitors of human deubiquitinating enzyme UCH37; 330,000 compounds, 0.33% hits; purified proteasome/UCH37, Ub-AMC cleavage fluorescence; Q9Y5K5; inhibition, % (concentration not given with the values);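 active means mean inhibition over replicate wells above about 20%, limit read from the data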;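 further: 0% = compound-free wells with enzyme and 100% = wells lacking proteasome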
Target sequence (Q9Y5K5 whole entry, looked up): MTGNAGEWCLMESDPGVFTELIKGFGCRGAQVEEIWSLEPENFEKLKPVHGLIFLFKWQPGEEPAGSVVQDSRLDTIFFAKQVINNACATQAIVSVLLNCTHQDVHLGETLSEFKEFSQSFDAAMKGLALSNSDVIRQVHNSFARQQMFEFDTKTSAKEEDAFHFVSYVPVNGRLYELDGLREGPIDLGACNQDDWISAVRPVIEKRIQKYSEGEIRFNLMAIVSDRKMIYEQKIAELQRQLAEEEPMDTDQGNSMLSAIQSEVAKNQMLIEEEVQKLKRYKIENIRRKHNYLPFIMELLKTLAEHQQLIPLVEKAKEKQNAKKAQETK
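Material: human UCH37 enzyme supplied as purified proteasome complex. Measure: % inhibition of Ub-AMC cleavage fluorescence. Medium: pH 7.4 Tris-HCl (50 mM) with ovalbumin, ATP-MgCl2, DTT. Times: 30 min preincubation with enzyme, 25 min cleavage at room temperature. Detection: AMC fluorescence intensity at 355/460 nm.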
RTF inh confirm = cardiac RTF calcium sensitivity inhibition, confirmation. shares compounds with Cardiac RTF inh. reconstituted cardiac thin filaments, calcium sensitivity fluorescence. inhibition, % at 7.15 µM. 360 compounds, 8% hits. AID 504635; in the data active means inhibition above about 18%
An asterisk follows results filed as active.

How did CCCCn1c(SC(C)C(=O)NCC2CCCO2)nc2cc(C(=O)OC)ccc2c1=O (centres undefined) do in these assays?
cardiac RTF act: -4; Cardiac RTF inh: 19*; ARNT-TACC3 inh: -4; Mot1-301 SUMO: -7; Efflux pump mplx: 0; UCH37 DUB inh: -9; RTF inh confirm: -4

Results for Cc1ccc(C)c(OCCC(=O)NNC(=O)c2ccccc2)c1 ?
cardiac RTF act: -2; Cardiac RTF inh: 17*; ARNT-TACC3 inh: 0; Mot1-301 SUMO: 360; Efflux pump mplx: 0; UCH37 DUB inh: -1; RTF inh confirm: 0

How did O=C(ON=C1CCCCC1c1ccc([N+](=O)[O-])cc1[N+](=O)[O-])c1c(F)cccc1F (centres undefined) do in these assays?
UCH37 DUB inh: 0

Results for COc1cccc(C(=O)Nc2cccc(C(=O)N3CCOCC3)c2)c1 ?
cardiac RTF act: -7; Cardiac RTF inh: 21*; ARNT-TACC3 inh: 0; Mot1-301 SUMO: -6; Efflux pump mplx: 0; UCH37 DUB inh: 2; RTF inh confirm: -2

Results for COc1ccc(Cl)cc1NC(=O)C(C)N(C)Cc1ccc(C(F)(F)F)cc1 (centres undefined) ?
cardiac RTF act: 3; Cardiac RTF inh: 18*; ARNT-TACC3 inh: 22; Mot1-301 SUMO: 13; Efflux pump mplx: 0; UCH37 DUB inh: -2; RTF inh confirm: -1

How did C(=Nn1cnnc1)c1cccc(Oc2ccccc2)c1 do in these assays?
UCH37 DUB inh: 0

How did Cc1ccsc1C=NNC(=S)NCCc1ccccc1 do in these assays?
UCH37 DUB inh: 1

How did CCCCCCCCCCC[C@@H](C[C@@H]1OC(=O)[C@H]1CCCCCC)OC(=O)[C@H](CC(C)C)NC=O do in these assays?
cardiac RTF act: 1; Cardiac RTF inh: 20*; ARNT-TACC3 inh: -15; Mot1-301 SUMO: 20; Efflux pump mplx: 0; RTF inh confirm: -4

Results for CC(=NOC(=O)C1CC12CCC2)c1ccc(Br)cc1 (centres undefined) ?
UCH37 DUB inh: 1

Results for CC(C)(C)C(=O)C=c1sc(=Cc2ccc(-c3ccc([N+](=O)[O-])cc3)o2)c(=O)n1CC(=O)NC(N)=O ?
UCH37 DUB inh: 11

How did COc1ccccc1OCC(O)COC(N)=O (centres undefined) do in these assays?
cardiac RTF act: -1; Cardiac RTF inh: 18*; ARNT-TACC3 inh: 25; Mot1-301 SUMO: 19; Efflux pump mplx: 0; UCH37 DUB inh: 3; RTF inh confirm: 2

What do the screens show for `COC(=O)/C=C/c1ccc2c(c1)OCO2`?
cardiac RTF act: -1; Cardiac RTF inh: -4; ARNT-TACC3 inh: -7; Mot1-301 SUMO: -21; Efflux pump mplx: 0; UCH37 DUB inh: -29

Results for Cc1cccc(NC(=O)CN2C(=O)S/C(=C\c3ccc(O)c([N+](=O)[O-])c3)C2=O)c1 ?
cardiac RTF act: -10; Cardiac RTF inh: -1; ARNT-TACC3 inh: 2; Mot1-301 SUMO: 9; Efflux pump mplx: 0; UCH37 DUB inh: 16

How did C=C[C@@]1(C)CC(=O)[C@]2(O)[C@@]3(C)[C@@H](O)CCC(C)(C)[C@@H]3[C@H](O)[C@H](OC(C)=O)[C@@]2(C)O1 do in these assays?
cardiac RTF act: 6; Cardiac RTF inh: 19*; ARNT-TACC3 inh: -4; Mot1-301 SUMO: -6; Efflux pump mplx: 0; UCH37 DUB inh: 2; RTF inh confirm: -5

How did O=C1S/C(=C\c2ccc(O)c([N+](=O)[O-])c2)C(=O)N1Cc1cccc([N+](=O)[O-])c1 do in these assays?
Mot1-301 SUMO: -5; Efflux pump mplx: 0

How did O=C(COc1ccccc1Cl)Nc1ccc2c(c1)OCO2 do in these assays?
cardiac RTF act: -5; Cardiac RTF inh: 19*; ARNT-TACC3 inh: -6; Mot1-301 SUMO: -7; Efflux pump mplx: 0; UCH37 DUB inh: 1; RTF inh confirm: -3

What do the screens show for `CC(C)(C)n1nnnc1C(c1cccc(C#N)c1)N1CCCCCC1` (centres undefined)?
cardiac RTF act: -4; Cardiac RTF inh: 23*; Mot1-301 SUMO: -7; Efflux pump mplx: 0; UCH37 DUB inh: 19; RTF inh confirm: -1

What do the screens show for `O=C(NN=Cc1ccsc1)c1ccc2ccccc2n1`?
UCH37 DUB inh: -1

How did Clc1ccc(CON=C2CCCc3nonc32)c(Cl)c1 do in these assays?
UCH37 DUB inh: 1

How did O=C(N/N=C/c1ccc(N2CCCC2)c([N+](=O)[O-])c1)c1cccnc1 do in these assays?
cardiac RTF act: 0; Cardiac RTF inh: -12; ARNT-TACC3 inh: 7; Mot1-301 SUMO: -7; Efflux pump mplx: 0

Results for COCCN(C(=O)COC(=O)c1cc2c(s1)CCC2)c1c(N)n(Cc2ccccc2)c(=O)[nH]c1=O ?
cardiac RTF act: -27; Cardiac RTF inh: 20*; ARNT-TACC3 inh: 0; Mot1-301 SUMO: 10; Efflux pump mplx: 0; RTF inh confirm: 16

How did CCN1C(=O)[C@H]2[C@@H](c3ccc(-c4ccc(OC)cc4)cc3)N3CCC[C@@]3(C(=O)OC)[C@H]2C1=O do in these assays?
cardiac RTF act: 3; Cardiac RTF inh: -29; ARNT-TACC3 inh: -11; Mot1-301 SUMO: -5; Efflux pump mplx: 0; UCH37 DUB inh: 1

Results for O=C(O)COc1ccc(/C=N/NC(=O)c2ccc(-c3csc(Nc4ccc(Cl)cc4)n3)cc2)cc1 ?
cardiac RTF act: -22; Cardiac RTF inh: 34*; ARNT-TACC3 inh: -2; RTF inh confirm: 18*

What do the screens show for `Cc1ccc(CSc2nnc(SCC(=O)N/N=C/c3c[nH]c4ccccc34)s2)cc1`?
cardiac RTF act: -7; Cardiac RTF inh: 23*; ARNT-TACC3 inh: -1; RTF inh confirm: 3

Results for CCc1cc2c(CN(C)Cc3ccccc3F)cc(=O)oc2cc1O ?
cardiac RTF act: -4; Cardiac RTF inh: 18*; Mot1-301 SUMO: 300; Efflux pump mplx: 0; UCH37 DUB inh: -63; RTF inh confirm: -6

What do the screens show for `O=C(Nc1ccc(N2CCOCC2)c(Cl)c1)c1ccccc1Cl`?
cardiac RTF act: 0; Cardiac RTF inh: 50*; ARNT-TACC3 inh: -5; Mot1-301 SUMO: -8; Efflux pump mplx: 0; UCH37 DUB inh: 2; RTF inh confirm: -5

What do the screens show for `Cc1ccc(C)c(NC(=O)CN(C)C(=O)CSC(C)C(=O)Nc2cc(C)on2)c1` (centres undefined)?
cardiac RTF act: -6; Cardiac RTF inh: 19*; ARNT-TACC3 inh: -12; Mot1-301 SUMO: 16; Efflux pump mplx: 1; UCH37 DUB inh: 1; RTF inh confirm: -1

Results for CCOc1ccc(N(CC(=O)NN=Cc2cc([N+](=O)[O-])ccc2Cl)S(C)(=O)=O)cc1 ?
UCH37 DUB inh: 6

What do the screens show for `Cc1ccc(OCC(=O)NN=Cc2ccc(C)o2)c(C)c1`?
UCH37 DUB inh: 3

Results for CS(=O)(=O)c1cccc(-c2nnc(NC(=O)c3ccc4ncsc4c3)o2)c1 ?
cardiac RTF act: -6; Cardiac RTF inh: 1; ARNT-TACC3 inh: 4; Mot1-301 SUMO: -7; Efflux pump mplx: 0; UCH37 DUB inh: 6
